Measured values published in PMC6004563 (ACS Medicinal Chemistry Letters, 2018).
Blank lines part the entries; values can stand above or below the molecule they belong to.

Assays:
[1] = target: eIF4E−4E-BP1 protein-protein interaction (Homo sapiens, UniProt P06730); test: Selectivity: cat-ELCCA of the eIF4E−4E-BP1 protein-protein interaction; type: binding; details: compound at 100 µM
[2] = target: Dicer-mediated pre-let-7d maturation (Homo sapiens, UniProt Q9UPY3); test: Selectivity: Dicer-mediated pre-let-7d maturation; type: biochemical; details: compound at 100 µM
Dicer-mediated pre-let-7d maturation, sequence (Q9UPY3 whole entry): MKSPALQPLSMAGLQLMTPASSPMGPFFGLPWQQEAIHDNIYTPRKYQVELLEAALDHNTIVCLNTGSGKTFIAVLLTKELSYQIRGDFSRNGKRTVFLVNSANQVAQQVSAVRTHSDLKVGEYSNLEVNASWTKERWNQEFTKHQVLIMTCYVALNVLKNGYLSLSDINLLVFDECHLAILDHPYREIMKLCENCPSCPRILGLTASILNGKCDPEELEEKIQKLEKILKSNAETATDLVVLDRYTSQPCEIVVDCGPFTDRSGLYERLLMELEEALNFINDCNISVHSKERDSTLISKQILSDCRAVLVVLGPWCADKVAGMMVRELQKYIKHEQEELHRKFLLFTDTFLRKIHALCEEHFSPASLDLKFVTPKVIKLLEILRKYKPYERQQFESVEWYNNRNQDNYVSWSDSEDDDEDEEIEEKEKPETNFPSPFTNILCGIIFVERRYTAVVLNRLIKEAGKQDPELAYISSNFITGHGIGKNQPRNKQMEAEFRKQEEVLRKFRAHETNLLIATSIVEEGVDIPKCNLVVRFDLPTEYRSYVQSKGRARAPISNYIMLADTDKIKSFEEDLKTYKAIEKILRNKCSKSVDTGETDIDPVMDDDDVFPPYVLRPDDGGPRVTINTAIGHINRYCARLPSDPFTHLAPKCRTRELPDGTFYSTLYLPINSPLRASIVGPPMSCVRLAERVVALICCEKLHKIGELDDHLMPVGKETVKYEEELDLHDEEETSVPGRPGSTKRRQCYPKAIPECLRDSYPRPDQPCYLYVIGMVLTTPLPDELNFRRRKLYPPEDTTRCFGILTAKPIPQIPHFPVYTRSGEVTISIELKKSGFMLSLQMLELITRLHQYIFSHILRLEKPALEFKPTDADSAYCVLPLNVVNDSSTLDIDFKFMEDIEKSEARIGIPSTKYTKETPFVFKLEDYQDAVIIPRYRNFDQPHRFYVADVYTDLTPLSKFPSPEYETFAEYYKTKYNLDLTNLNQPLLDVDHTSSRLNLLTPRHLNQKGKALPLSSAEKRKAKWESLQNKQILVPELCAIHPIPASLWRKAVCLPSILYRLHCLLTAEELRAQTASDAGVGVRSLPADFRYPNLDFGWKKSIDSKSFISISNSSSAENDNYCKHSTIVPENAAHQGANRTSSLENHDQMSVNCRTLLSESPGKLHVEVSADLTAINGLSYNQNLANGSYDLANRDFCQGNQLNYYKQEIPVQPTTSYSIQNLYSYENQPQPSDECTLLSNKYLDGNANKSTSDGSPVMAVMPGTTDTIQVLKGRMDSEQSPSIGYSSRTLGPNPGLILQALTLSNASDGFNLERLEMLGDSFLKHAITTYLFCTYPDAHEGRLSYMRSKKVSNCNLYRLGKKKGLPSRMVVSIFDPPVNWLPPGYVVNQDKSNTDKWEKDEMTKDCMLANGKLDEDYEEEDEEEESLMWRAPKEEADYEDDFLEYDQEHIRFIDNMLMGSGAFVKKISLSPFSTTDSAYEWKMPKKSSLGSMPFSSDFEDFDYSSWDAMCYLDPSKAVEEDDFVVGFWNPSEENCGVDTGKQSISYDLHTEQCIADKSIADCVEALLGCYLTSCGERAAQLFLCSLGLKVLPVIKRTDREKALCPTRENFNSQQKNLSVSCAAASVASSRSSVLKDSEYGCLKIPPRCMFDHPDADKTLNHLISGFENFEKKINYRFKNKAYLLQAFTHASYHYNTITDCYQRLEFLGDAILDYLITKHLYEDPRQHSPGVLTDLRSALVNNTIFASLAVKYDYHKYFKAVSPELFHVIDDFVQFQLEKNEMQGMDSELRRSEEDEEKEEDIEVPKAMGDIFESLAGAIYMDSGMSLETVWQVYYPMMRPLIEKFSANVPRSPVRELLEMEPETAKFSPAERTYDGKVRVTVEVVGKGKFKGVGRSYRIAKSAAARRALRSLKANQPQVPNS

biotinylated pre-let-7d = test: SPR binding to biotinylated pre-let-7d; details: 100, 50, 25, 12.5 and 6.25 µM
[3] = target: T1, pre-let-7d−Lin28 interaction (Mus musculus, UniProt Q8K3Y3); test: electrophoretic mobility shift assay; type: binding, murine; details: pre-let-7d with Lin28, dose response
T1 sequence (Q8K3Y3 2-209): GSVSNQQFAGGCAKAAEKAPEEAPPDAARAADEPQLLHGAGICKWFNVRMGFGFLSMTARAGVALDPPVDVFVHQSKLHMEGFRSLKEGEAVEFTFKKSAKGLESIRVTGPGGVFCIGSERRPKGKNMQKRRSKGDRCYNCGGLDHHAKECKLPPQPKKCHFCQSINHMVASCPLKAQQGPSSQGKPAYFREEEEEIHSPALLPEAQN

[4] = target: T2, pre-let-7d–Lin28A interaction (Mus musculus, UniProt Q8K3Y3); test: cat-ELCCA of the pre-let-7d–Lin28A interaction; type: binding, murine
T2 sequence (Q8K3Y3 2-209): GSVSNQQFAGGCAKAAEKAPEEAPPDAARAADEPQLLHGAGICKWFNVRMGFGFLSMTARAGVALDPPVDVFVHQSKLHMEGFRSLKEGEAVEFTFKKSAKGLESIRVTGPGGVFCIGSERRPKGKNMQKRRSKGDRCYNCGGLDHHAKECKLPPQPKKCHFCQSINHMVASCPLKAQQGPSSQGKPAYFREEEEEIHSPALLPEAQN
Outline: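 Murine Lin28A, expressed as an N-terminal HaloTag fusion and biotin-labelled, was immobilised in streptavidin-coated wells. Wells were then incubated with pre-let-7d bearing a 5′-trans-cyclooctene click handle. Bound RNA was detected by click reaction with methyltetrazine-labelled HRP, then HRP substrate, with chemiluminescence as read-out. Washing steps were included.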

[5] = target: T3, HaloTag-mLin28A (biotinylated) (Mus musculus, UniProt Q8K3Y3 1-209); test: cat-ELCCA
T3 sequence: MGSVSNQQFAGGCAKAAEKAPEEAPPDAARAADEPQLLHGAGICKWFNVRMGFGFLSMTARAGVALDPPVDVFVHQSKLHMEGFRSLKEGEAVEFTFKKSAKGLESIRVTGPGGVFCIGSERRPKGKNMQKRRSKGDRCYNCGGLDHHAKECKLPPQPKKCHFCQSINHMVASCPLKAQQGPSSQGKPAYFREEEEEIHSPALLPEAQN

eIF4E−4E-BP1 protein-protein interaction, sequence (P06730 whole entry): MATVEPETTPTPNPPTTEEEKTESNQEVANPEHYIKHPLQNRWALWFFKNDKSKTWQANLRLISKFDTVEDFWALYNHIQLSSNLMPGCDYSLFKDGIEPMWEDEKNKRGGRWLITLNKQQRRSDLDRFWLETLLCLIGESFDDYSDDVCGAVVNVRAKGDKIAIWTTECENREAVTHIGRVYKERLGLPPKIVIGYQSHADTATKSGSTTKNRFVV

inhibition of cat-ELCCA-based PPI assay [1]: insignificant inhibition
inhibition of Dicer-mediated pre-let-7d maturation [2]: insignificant inhibition
binding to pre-let-7d (SPR) (biotinylated pre-let-7d): not pre-let-7d
activity in EMSA [3]: concentration-responsive activity
Molecule: Cc1ccc(S(=O)(=O)Nc2ccc(F)cc2NS(=O)(=O)c2ccc(C)cc2)cc1 [CCG-233094]

inhibition of cat-ELCCA-based PPI assay [1]: insignificant inhibition
inhibition of Dicer-mediated pre-let-7d maturation [2]: insignificant inhibition
binding to pre-let-7d (SPR) (biotinylated pre-let-7d): not pre-let-7d
activity in EMSA [3]: concentration-responsive activity
Molecule: Cc1ccc(S(=O)(=O)Nc2ccc(C)cc2NS(=O)(=O)c2cccc(C(F)(F)F)c2)cc1 [CCG-234459]

activity (inhibition of pre-let-7d–Lin28A) [4]: inactive
Molecule: Nc1ccccc1NS(=O)(=O)c1ccccc1 [Compound 3]

activity (inhibition of pre-let-7d–Lin28A) [4]: inactive
Molecule: O=S(=O)(Nc1cccc(NS(=O)(=O)c2ccccc2)c1)c1ccccc1 [Compound 4, N,N′-(1,3-phenylene)dibenzenesulfonamide]

activity (inhibition of pre-let-7d–Lin28A) [4]: inactive
Molecule: O=S(=O)(c1ccccc1)N1CCN(S(=O)(=O)c2ccccc2)c2ccccc21 [Compound 5]

activity (inhibition of pre-let-7d–Lin28A) [4]: inactive
Molecule: O=C(Nc1ccccc1NC(=O)c1ccccc1)c1ccccc1 [Compound 6]

B1: 5'-TCO-pre-let-7d (structured_RNA)
RNA: AGAGGUAGUAGGUUGCAUAGUUUUAGGGCAGGGAUUUUGCCCACAAGGAGGUAACUAUACGACCUGCUGCCUUUCU
modifications: 5'-phosphate pentylamine (N5) linked to TCO-PEG4
Kd [5]: 106 nM
